{"source": "ChEMBL document CHEMBL1828499", "about": "“Design and synthesis of inhibitors of noroviruses by scaffold hopping” (Bioorg Med Chem, 2011)", "key": {"[1]": {"assay": "Cytotoxicity against human HG23 cells after 48 hrs", "type": "cell-based", "conditions": "read-out: TD50", "in_short": "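HG23 cells (Norwalk virus replicon-harboring) exposed to each compound at 0 (mock-DMSO) to 320 μM for 48 hr; viability read with a cell cytotoxicity assay kit; median toxic dose (TD50) calculated.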"}, "Norovirus": {"tested_on": "Norovirus", "assay": "Antiviral activity against Norovirus infected in human HG23 cells assessed as inhibition of viral replication after 24 hrs by qRT-PCR", "type": "functional", "conditions": "HG23, 24 h, read-out: ED50 (the source's name)", "in_short": "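HG23 cells (harbouring NV replicon), one day old and 80–90% confluent, exposed to each compound over 0 (mock-DMSO) to 20 μM. NV genome levels measured by qRT-PCR; ED50 for genome level taken at 24 hr post-treatment.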"}}, "data": [{"smiles": "O=C1NCCN1Cc1cccc(Oc2ccccc2)c1", "values": [{"measurement": "CC50 at 48 h", "setting": "[1]", "value": 95, "unit": "µM"}, {"measurement": "EC50", "setting": "Norovirus", "value": 8, "unit": "µM"}]}, {"smiles": "O=C(O)CN1CCN(Cc2cccc(Oc3ccccc3)c2)C1=O", "values": [{"measurement": "EC50", "setting": "Norovirus", "value": "> 20", "unit": "µM"}]}, {"smiles": "O=C1N(CCN2CCOCC2)CCN1Cc1cccc(Oc2ccccc2)c1", "values": [{"measurement": "CC50 at 48 h", "setting": "[1]", "value": 120, "unit": "µM"}, {"measurement": "EC50", "setting": "Norovirus", "value": 16, "unit": "µM"}]}, {"smiles": "O=C1NCCCN1Cc1cccc(Oc2ccccc2)c1", "values": [{"measurement": "EC50", "setting": "Norovirus", "value": "> 20", "unit": "µM"}]}, {"smiles": "O=C1CN(Cc2cccc(Oc3ccccc3)c2)S(=O)(=O)N1", "values": [{"measurement": "EC50", "setting": "Norovirus", "value": "> 20", "unit": "µM"}]}, {"smiles": "CCCCc1cn(Cc2cccc(Oc3ccccc3)c2)nn1", "values": [{"measurement": "CC50 at 48 h", "setting": "[1]", "value": 40, "unit": "µM"}, {"measurement": "EC50", "setting": "Norovirus", "value": 6, "unit": "µM"}]}, {"smiles": "c1ccc(Oc2cccc(Cc3nn[nH]n3)c2)cc1", "values": [{"measurement": "EC50", "setting": "Norovirus", "value": "> 20", "unit": "µM"}]}, {"smiles": "c1ccc(Oc2cccc(Cn3ccnc3)c2)cc1", "values": [{"measurement": "CC50 at 48 h", "setting": "[1]", "value": 35, "unit": "µM"}, {"measurement": "EC50", "setting": "Norovirus", "value": 8, "unit": "µM"}]}, {"smiles": "O=S1(=O)NCCCN1Cc1cccc(Oc2ccccc2)c1", "values": [{"measurement": "EC50", "setting": "Norovirus", "value": "> 20", "unit": "µM"}]}, {"smiles": "CC(C)(C)OC(=O)CN1CCN(Cc2cccc(Oc3ccccc3)c2)C1=O", "values": [{"measurement": "CC50 at 48 h", "setting": "[1]", "value": 55, "unit": "µM"}, {"measurement": "EC50", "setting": "Norovirus", "value": 12, "unit": "µM"}]}, {"smiles": "C[Si](C)(C)c1cn(Cc2cccc(Oc3ccccc3)c2)nn1", "values": [{"measurement": "CC50 at 48 h", "setting": "[1]", "value": 30, "unit": "µM"}, {"measurement": "EC50", "setting": "Norovirus", "value": 7, "unit": "µM"}]}, {"smiles": "O=C(O)CCCc1cn(Cc2cccc(Oc3ccccc3)c2)nn1", "values": [{"measurement": "EC50", "setting": "Norovirus", "value": "> 20", "unit": "µM"}]}, {"smiles": "Cn1nnc(Cc2cccc(Oc3ccccc3)c2)n1", "values": [{"measurement": "EC50", "setting": "Norovirus", "value": "> 20", "unit": "µM"}]}, {"smiles": "c1ccc(Oc2cccc(Cn3ccnn3)c2)cc1", "values": [{"measurement": "CC50 at 48 h", "setting": "[1]", "value": 100, "unit": "µM"}, {"measurement": "EC50", "setting": "Norovirus", "value": 10, "unit": "µM"}]}, {"smiles": "O=C1N(CCN2CCN(CCN3CCN(Cc4cccc(Oc5ccccc5)c4)C3=O)CC2)CCN1Cc1cccc(Oc2ccccc2)c1", "values": [{"measurement": "CC50 at 48 h", "setting": "[1]", "value": 2.5, "unit": "µM"}, {"measurement": "EC50", "setting": "Norovirus", "value": 0.5, "unit": "µM"}]}, {"smiles": "CC(C)(O)c1cn(Cc2cccc(Oc3ccccc3)c2)nn1", "values": [{"measurement": "EC50", "setting": "Norovirus", "value": "> 20", "unit": "µM"}]}]}
